Read-outs that look alike come from different tables or passages of the source. Peptide text beside a SMILES is read from it.
What was measured:
MV4;11 cells [1] = assay: MV4; assay type: cell-based; settings: 1 mM; for pyroptosis in PEPD−/− knockout cells / activity in control cells: 14 h; for lytic cell death / cytotoxicity in MV4;11 cells: PI uptake, CTG, CTF
N/TERT-1 keratinocytes = assay: NLRP1 inflammasome activation in N/TERT-1 keratinocytes; assay type: cell-based, human; settings: XP-OMes 1 mM, VbP 10 μM, CQ31 10 μM, 16 h
Procedure, shortened: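 N/TERT-1 immortalised keratinocytes seeded at 1×10^5 cells per well in 12-well plates, grown to 70% confluence, then treated with test compound for 16 h. Supernatants assayed for LDH activity with a commercial cytotoxicity kit; inflammasome readouts such as IL-18 processing assessed by immunoblotting.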

recombinant DPP9 = recombinant DPP9 (Homo sapiens, UniProt Q86TI2); assay: AP-AMC-based DPP9 substrate assay; assay type: biochemical; settings: for effect of esterification on DPP9 inhibition: methyl ester vs free dipeptide
Procedure, shortened: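 Recombinant DPP9 (1 nM) is dispensed into 384-well plates and test compound is added by pintool over a concentration series. Reaction starts with 25 μM AP-AMC. Cleavage is read as rising fluorescence (ex/em 380/460 nm) at 25 °C for 30 min.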

RAW264.7 cells = assay: Pyroptosis in RAW264.7 macrophages; assay type: cell-based, mouse; settings: 24 h; for pyroptosis at fivefold higher concentration: 5 mM, CTF and CTG
resting primary T cells = assay: Pyroptosis in resting primary T cells; assay type: cell-based, human; settings: for GSDMD cleavage in resting T cells: 1 mM, 18 h
Procedure, shortened: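 Primary resting human CD3+ T cells (>90% purity) are thawed in RPMI/10% FBS and cultured with IL-2 30 U ml−1. Cells are treated with 1 mM for 18 h or 10 μM for 24 h. Analysis is by immunoblot for pyroptotic and apoptotic markers, with CTG viability after 24 h. Results are representative of two independent experiments.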

[2] = test system: VbP-sensitive cell lines, including THP-1 cells; assay: Viability of VbP-sensitive AML cancer cell lines; assay type: cell-based, human; settings: 24 h, CTG
Procedure, shortened: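 Cell lines grown in RPMI/10% FBS are seeded at 2,000 cells per well in 384-well plates (25 μl). Test compound is pinned in at multiple concentrations and incubated 24 h at 37 °C, 5% CO2. CellTiter-Glo is added, plates are shaken 2 min and held 10 min at 25 °C, and luminescence is read.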

MV4;11 cells [3] = assay: MV4; assay type: cell-based, human; settings: for PI uptake, GSDMD cleavage and LDH release in knockout cells: CASP1−/− and CARD8−/− MV4;11; for LDH release and GSDMD cleavage in PEPD−/− vs control cells: PEPD−/− MV4;11, 1 mM; for LDH release and GSDMD cleavage in PEPD−/− vs control cells / effect on CQ31-induced cell death / effect on VP-OMe- and IP-OMe-induced LDH release and GSDMD cleavage: 6 h; for LDH release and GSDMD cleavage / effect on CQ31-induced cell death: WT MV4;11; for LDH release and GSDMD cleavage: XP-OMes 1 mM, VbP 2 μM, 14 h; for effect on CQ31-induced cell death: CQ31 10 μM; for effect on CQ31-induced cell death / effect on VP-OMe- and IP-OMe-induced LDH release and GSDMD cleavage: bortezomib 1 μM, VX-765 50 μM; for effect on VP-OMe- and IP-OMe-induced LDH release and GSDMD cleavage: pretreatment
Procedure, shortened: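 MV4;11 cells (WT or knockouts) are plated at 5×10^5 per well. Treatments: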

THP-1 cells = assay: THP-1 LDH release and GSDMD cleavage immunoblot; assay type: cell-based, human; settings: for PI uptake, GSDMD cleavage and LDH release in knockout cells: CASP1−/− and CARD8−/− THP-1; for additional pyroptosis in DPP8/9−/− THP-1 cells: LDH release, GSDMD cleavage, CTG and CTF; for LDH release and GSDMD cleavage: WT THP-1, XP-OMes 1 mM, VbP 2 μM, 24 h
NLRP1–DPP9 interaction = NLRP1–DPP9 interaction (Homo sapiens, UniProt Q86TI2); assay: DPP9 displacement from FLAG-NLRP1 on anti-FLAG beads; assay type: binding; settings: VbP 10 μM; VP dipeptide 0.5, 5 mM; CQ31, CQ04 10 μM
J774.1 macrophages = assay: Pyroptosis in J774.1 macrophages; assay type: cell-based, mouse; settings: VbP 2 μM, 24 h
Procedure, shortened: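 J774.1 cells are grown in RPMI/10% FBS, plated at 5×10^5 per well and treated 24 h (VbP 2 μM). Supernatant LDH is measured relative to Triton X-100 lysis (n = 3). For the dose series, 2,000 cells per well in 384-well plates get compound by pintool. CTF fluorescence is read after 30 min, then CTG luminescence after 2 min shaking and 10 min at 25 °C (n = 6).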

human NLRP1 inflammasome = assay: Reconstituted human NLRP1 inflammasome in HEK 293T cells; assay type: cell-based; settings: XP-OMes 1 mM, VbP 10 μM, CQ31 10 μM, 24 h
Procedure, shortened: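 For ASC specks, HEK 293T cells (2.5×10^5 per well) are transfected with 10 ng FLAG-NLRP1, 5 ng V5-GFP-ASC and 985 ng RFP plasmid and allowed 24 h expression. They are treated 24 h, Hoechst-stained, and the % of cells with specks is scored by microscopy. For GSDMD cleavage, HEK 293T cells stably expressing CASP1/GSDMD get 0.02 μg NLRP1 and 0.01 μg ASC (2.0 μg total DNA), are treated 16–20 h later for 24 h, and are immunoblotted.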

Chain of recombinant DPP9 (Q86TI2 whole entry, species assumed): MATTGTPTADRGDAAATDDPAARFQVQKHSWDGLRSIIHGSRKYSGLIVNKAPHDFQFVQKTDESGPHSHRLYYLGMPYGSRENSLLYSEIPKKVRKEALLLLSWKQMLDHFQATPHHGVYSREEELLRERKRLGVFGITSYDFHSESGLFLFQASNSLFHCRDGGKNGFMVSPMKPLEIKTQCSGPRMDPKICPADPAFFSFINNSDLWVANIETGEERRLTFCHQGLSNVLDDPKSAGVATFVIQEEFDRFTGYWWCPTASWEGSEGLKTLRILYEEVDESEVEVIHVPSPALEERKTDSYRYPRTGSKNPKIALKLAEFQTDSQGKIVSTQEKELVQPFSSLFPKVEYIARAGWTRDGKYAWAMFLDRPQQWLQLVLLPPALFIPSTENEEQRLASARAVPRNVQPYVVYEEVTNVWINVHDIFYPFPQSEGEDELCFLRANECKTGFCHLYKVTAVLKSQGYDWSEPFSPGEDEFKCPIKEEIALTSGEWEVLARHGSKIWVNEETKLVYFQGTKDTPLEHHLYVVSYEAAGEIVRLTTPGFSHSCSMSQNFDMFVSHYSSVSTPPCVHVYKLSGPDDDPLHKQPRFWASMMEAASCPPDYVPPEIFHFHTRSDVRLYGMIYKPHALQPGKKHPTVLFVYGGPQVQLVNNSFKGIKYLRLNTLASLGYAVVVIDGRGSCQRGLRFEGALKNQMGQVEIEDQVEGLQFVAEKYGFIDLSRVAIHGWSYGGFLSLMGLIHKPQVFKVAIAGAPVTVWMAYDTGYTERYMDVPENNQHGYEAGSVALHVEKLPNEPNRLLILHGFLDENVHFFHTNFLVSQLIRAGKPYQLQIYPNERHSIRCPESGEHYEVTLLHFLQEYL
Chain of NLRP1–DPP9 interaction (Q86TI2 whole entry): as the sequence (Q86TI2 whole entry, species assumed) above

**Q.** How did the “pyroptosis in PEPD−/− knockout cells” value (MV4;11 cells [1]) turn out when `COC(=O)[C@@H]1CCCN1C(=O)[C@@H](N)CC(C)C` [LP-OMe] (H-Leu-Pro-OMe) was run?
**A.** induced pyroptosis

**Q.** What about the “activity in control cells” value (MV4;11 cells [1]) of the same compound?
**A.** inactive in control cells

**Q.** How did the “NLRP1 inflammasome activation (LDH release, IL-18 cleavage and release)” value (“NLRP1 inflammasome activation” below) (N/TERT-1 keratinocytes) turn out when `COC(=O)[C@@H]1CCCN1C(=O)[C@@H](N)C(C)C` [VP-OMe] (H-Val-Pro-OMe) was run?
**A.** did not induce NLRP1 inflammasome activation

**Q.** And the “lytic cell death / cytotoxicity in MV4;11 cells” value (“lytic cell death / cytotoxicity” for short) (MV4;11 cells [1])?
**A.** cytotoxic

**Q.** And the “effect of esterification on DPP9 inhibition” value (recombinant DPP9)?
**A.** did not impact DPP9 inhibition

**Q.** What about the “pyroptosis at fivefold higher concentration” value (RAW264.7 cells) of the same compound?
**A.** failed to trigger pyroptosis

**Q.** What about the “GSDMD cleavage in resting T cells” value (resting primary T cells) of the same compound?
**A.** induced GSDMD cleavage

**Q.** And the “concentration inducing cell death” value [2]?
**A.** < 5 mM

**Q.** And the “PI uptake, GSDMD cleavage and LDH release in knockout cells” value (shortened to “PI uptake”) (MV4;11 cells [3])?
**A.** lack of PI uptake, GSDMD cleavage and LDH release

**Q.** And the “LDH release and GSDMD cleavage in PEPD−/− vs control cells” value (MV4;11 cells [3])?
**A.** induced more LDH release and GSDMD cleavage

**Q.** And the “LDH release and GSDMD cleavage” value (MV4;11 cells [3])?
**A.** induced the release of intracellular lactate dehydrogenase (LDH) and GSDMD cleavage

**Q.** And the “PI uptake” value (THP-1 cells)?
**A.** lack of PI uptake, GSDMD cleavage and LDH release

**Q.** And the “additional pyroptosis in DPP8/9−/− THP-1 cells” value (“additional pyroptosis” below) (THP-1 cells)?
**A.** did not induce any additional pyroptosis

**Q.** What about the “LDH release and GSDMD cleavage” value (THP-1 cells) of the same compound?
**A.** induced the release of intracellular lactate dehydrogenase (LDH) and GSDMD cleavage

**Q.** `COC(=O)[C@@H]1CCCN1C(=O)[C@@H]1CCCN1` [PP-OMe] (H-Pro-Pro-OMe) was tested. Which “pyroptosis in PEPD−/− knockout cells” value (MV4;11 cells [1]) did it give?
**A.** induced pyroptosis

**Q.** And the “activity in control cells” value (MV4;11 cells [1])?
**A.** inactive in control cells

**Q.** For `CCO[C@@H]1OC(=O)C[C@@H]1NC(=O)[C@@H]1CCCN1C(=O)[C@@H](NC(=O)c1ccc(N)c(Cl)c1)C(C)(C)C` [VX-765, reference compound], which “effect on CQ31-induced cell death” value (MV4;11 cells [3]) is on record?
**A.** blocked CQ31-induced cell death

**Q.** What about the “effect on VP-OMe- and IP-OMe-induced LDH release and GSDMD cleavage” value (MV4;11 cells [3]) of the same compound?
**A.** completely blocked

**Q.** For `CC(C)C[C@H](NC(=O)[C@H](Cc1ccccc1)NC(=O)c1cnccn1)B(O)O` [bortezomib, reference compound], which “apoptosis (PARP cleavage)” value (MV4;11 cells [3]) is on record?
**A.** caused considerable apoptosis

**Q.** What about the “effect on CQ31-induced cell death” value (MV4;11 cells [3]) of the same compound?
**A.** blocked CQ31-induced cell death

**Q.** What about the “effect on VP-OMe- and IP-OMe-induced LDH release and GSDMD cleavage” value (MV4;11 cells [3]) of the same compound?
**A.** completely blocked

**Q.** With `COC(=O)[C@@H]1CCCN1C(=O)[C@@H](N)CCSC` [MP-OMe] (H-Met-Pro-OMe) as the compound, how does the “pyroptosis in PEPD−/− knockout cells” value (MV4;11 cells [1]) read?
**A.** induced pyroptosis

**Q.** And the “activity in control cells” value (MV4;11 cells [1])?
**A.** inactive in control cells

**Q.** `CC(C)[C@H](N)C(=O)N1CCC[C@H]1C(=O)O` [Val-Pro, reference compound] (H-Val-Pro-OH) was tested. Which “lytic cell death / cytotoxicity” value (MV4;11 cells [1]) did it give?
**A.** did not induce lytic cell death

**Q.** What about the IC50 (recombinant DPP9; read-out: IC50, DPP9 inhibition, Ala-Pro-aminomethylcoumarin (AP-AMC) substrate) of the same compound?
**A.** 10 to 15 µM

**Q.** What about the “disruption of NLRP1–DPP9 interaction (DPP9 elution)” value (NLRP1–DPP9 interaction) of the same compound?
**A.** had no impact on the NLRP1 ternary complex

**Q.** Which “lytic cell death / cytotoxicity” value (MV4;11 cells [1]) does the source give for `CCC(C)C(N)C(=O)N1CCCC1C(=O)O` (stereo not drawn) [Ile-Pro, reference compound] (H-Ile-Pro-OH; configuration not given here) here?
**A.** did not induce lytic cell death

**Q.** What about the IC50 (recombinant DPP9) of the same compound?
**A.** 10 to 15 µM

**Q.** How did the “NLRP1 inflammasome activation” value (N/TERT-1 keratinocytes) turn out when `CC[C@H](C)[C@H](N)C(=O)N1CCC[C@H]1C(=O)OC` [IP-OMe] (H-Ile-Pro-OMe) was run?
**A.** did not induce NLRP1 inflammasome activation

**Q.** And the “lytic cell death / cytotoxicity” value (MV4;11 cells [1])?
**A.** cytotoxic

**Q.** And the “effect of esterification on DPP9 inhibition” value (recombinant DPP9)?
**A.** did not impact DPP9 inhibition

**Q.** What about the “pyroptosis at fivefold higher concentration” value (RAW264.7 cells) of the same compound?
**A.** failed to trigger pyroptosis

**Q.** What about the “GSDMD cleavage in resting T cells” value (resting primary T cells) of the same compound?
**A.** induced GSDMD cleavage

**Q.** And the “PI uptake” value (MV4;11 cells [3])?
**A.** lack of PI uptake, GSDMD cleavage and LDH release

**Q.** And the “LDH release and GSDMD cleavage in PEPD−/− vs control cells” value (MV4;11 cells [3])?
**A.** induced more LDH release and GSDMD cleavage

**Q.** What about the “LDH release and GSDMD cleavage” value (MV4;11 cells [3]) of the same compound?
**A.** induced the release of intracellular lactate dehydrogenase (LDH) and GSDMD cleavage

**Q.** And the “PI uptake” value (THP-1 cells)?
**A.** lack of PI uptake, GSDMD cleavage and LDH release

**Q.** And the “additional pyroptosis” value (THP-1 cells)?
**A.** did not induce any additional pyroptosis

**Q.** And the “LDH release and GSDMD cleavage” value (THP-1 cells)?
**A.** induced the release of intracellular lactate dehydrogenase (LDH) and GSDMD cleavage

**Q.** Which “NLRP1 inflammasome activation” value (N/TERT-1 keratinocytes) does the source give for `CC(C)[C@H](N)C(=O)N1CCC[C@H]1B(O)O` [VbP, Val-boroPro, reference compound] here?
**A.** induced LDH release as well as IL-18 cleavage and release

**Q.** What about the “activation of mNLRP1B1 (LDH release)” value (J774.1 macrophages) of the same compound?
**A.** activated mouse NLRP1B allele 1

**Q.** What about the ASC speck formation (human NLRP1 inflammasome) of the same compound?
**A.** triggered the formation of ASC specks

**Q.** And the “activation of mNLRP1B1 (LDH release, GSDMD cleavage)” value (RAW264.7 cells; VbP 2 μM)?
**A.** activated mouse NLRP1B allele 1

**Q.** What about the “pyroptosis in resting primary T cells” value (resting primary T cells; 10 μM, 24 h) of the same compound?
**A.** induced pyroptosis

**Q.** What about the “LDH release and GSDMD cleavage” value (MV4;11 cells [3]) of the same compound?
**A.** induced the release of intracellular lactate dehydrogenase (LDH) and GSDMD cleavage

**Q.** What about the “additional pyroptosis” value (THP-1 cells) of the same compound?
**A.** did not induce any additional pyroptosis

**Q.** What about the “LDH release and GSDMD cleavage” value (THP-1 cells) of the same compound?
**A.** induced the release of intracellular lactate dehydrogenase (LDH) and GSDMD cleavage
